One may read the IC50 as the concentration that gives 50% inhibition. Higher therefore signals lower potency.

Test [1] relates to KB. Description: Inhibitory activity of compound against KB cell growth. The note with it: Homo sapiens. It is filed as functional, cell-based. In short, it runs like this:
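KB cells plated at 3000-5000 cells/well and held overnight at 37 °C. Compound added in quadruplicate at six to eight concentrations, then 48 h at 37 °C in CO₂ (about two population doublings). Cells fixed with 95% ethanol, stained with 0.1% crystal violet, dye eluted with acidified ethanol and read at 570 nm. IC50 from regression.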

The subject of test [2] is Human alphaherpesvirus 1. The test can be described thus: Antiviral activity against herpes simplex virus type 1 (HSV-1) in an ELISA assay. It is filed as functional, organism-based. In a few lines: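 BSC-1 cells (10 000/well, MEM(E) + 10% calf serum) incubated overnight at 37 °C, then given drug in quadruplicate with HSV-1 at 100 PFU/well. After 3 days at 37 °C, plates were blocked and probed with HRP-conjugated rabbit anti-HSV-1 antibody and developed with tetramethylbenzidine. Absorbance was read at 450 and 570 nm. Percent reduction was taken versus virus without drug.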
In general terms: An ELISA detects its analyte on a solid surface through an enzyme-linked reagent.

In test [3] the test system is HFF. The test can be described thus: Visual cytotoxicity of compound on HFF cells at time of HCMV plaque enumeration. The class given is functional, cell-based. The note with it: Homo sapiens. In a few lines: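 Stationary, uninfected HFF cells in the HCMV plaque assay were scored microscopically for cytotoxicity when plaques were enumerated, after 7 days at 37 °C.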

Test [4] relates to Human betaherpesvirus 5. Description: Antiviral activity against human cytomegalovirus (HCM virus) in plaque assay. It is filed as functional, organism-based. In a few lines:
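HCMV Towne strain (plaque-purified P_O) at ca. 100 PFU/cm² on HFF cell sheets. After adsorption, compound in growth medium was added to duplicate wells at four to eight concentrations. Incubated 7 days at 37 °C, then crystal violet staining and microscopic plaque counts. Percent plaque reduction versus no drug; IC50 from regression lines.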

For `Nc1nc2cc(Cl)c(Cl)cc2n1COCCO`, the IC50 in test [1], in test [2], in test [3] and in test [4] was above 100 µM each time.
`CNc1nc2cc(Cl)c(Cl)cc2n1COCCO`: the IC50 in test [1], in test [2], in test [3] and in test [4] was above 100 µM each time.
On to `Nc1nc2c(Cl)c(Cl)ccc2n1COCCO`, for which the IC50 in test [1], in test [2], in test [3] and in test [4] was above 100 µM in each case.
As to `OCCOCn1cnc2c(Cl)cc(Cl)cc21`, the IC50 in test [1], in test [2], in test [3] and in test [4] was above 100 µM throughout.
For `CNc1nc2c(Cl)cc(Cl)cc2n1COC(CO)CO`, the IC50 in test [3] is 100 µM; in test [4], above 100 µM.
With `OCCOCn1cnc2cc(Cl)c(Cl)cc21`, the IC50 in test [1], in test [2], in test [3] and in test [4] was above 100 µM throughout.
Turning to `OCCOCn1cnc2c(Cl)c(Cl)ccc21`, the IC50 in test [1], in test [2], in test [3] and in test [4] was above 100 µM throughout.
Consider `OCCOCn1c(Cl)nc2cc(Cl)c(Cl)cc21`, for which the half-maximal inhibitory concentration (IC50) is above 320 µM in test [1], above 100 µM in test [2], above 320 µM in test [3] and above 320 µM in test [4].
Take `OCCOCn1c(SCc2ccccc2)nc2c(Cl)cc(Cl)cc21`: the IC50 in test [1] is above 100 µM; in test [2] it was above 100 µM; in test [3] it was 32 µM; in test [4], 50 µM.
Turning to `OCCOCn1c(S)nc2c(Cl)cc(Cl)cc21`, the IC50 in test [1], in test [2], in test [3] and in test [4] was above 100 µM in each case.
Take `Nc1nc2c(Cl)cc(Cl)cc2n1COCCO`: the IC50 in test [1] is above 100 µM; in test [2], 100 µM; in test [4], above 100 µM.
Turning to `OCC(CO)OCn1c(Cl)nc2c(Cl)cc(Cl)cc21`, the IC50 in test [3] and in test [4] was above 100 µM in each case.
With `Nc1nc2c(Cl)cc(Cl)cc2n1COC(CO)CO`, the IC50 in test [3] is 100 µM; in test [4], above 100 µM.
For `OCCOCn1c(S)nc2c(Cl)c(Cl)ccc21`, the IC50 in test [1], in test [2], in test [3] and in test [4] was above 100 µM throughout.
Regarding `OCCOCn1c(SCc2ccccc2)nc2cc(Cl)c(Cl)cc21`, the IC50 in test [1] worked out at 55 µM; in test [2], 45 µM; in test [3], 32 µM; in test [4] it was 40 µM.
The like results for `OCCOCn1c(S)nc2cc(Cl)c(Cl)cc21` were, in that order, above 100 µM, above 100 µM, 100 µM and above 100 µM.
Regarding `CN(C)c1nc2c(Cl)cc(Cl)cc2n1COCCO`, the concentration for half-maximal inhibition (IC50) in test [2] and in test [4] was above 100 µM throughout.
As for `OCCOCn1c(Br)nc2c(Cl)cc(Cl)cc21`, the IC50 in test [1], in test [2], in test [3] and in test [4] was above 100 µM in each case.
Take `CNc1nc2c(Cl)cc(Cl)cc2n1COCCO`: the IC50 in test [1], in test [2], in test [3] and in test [4] was above 100 µM in each case.
With `OCCOCn1c(Cl)nc2c(Cl)cc(Cl)cc21`, the IC50 in test [2] and in test [4] was above 100 µM throughout.
As to `OCCOCn1c(Br)nc2cc(Cl)c(Cl)cc21`, the IC50 in test [1], in test [2], in test [3] and in test [4] was above 100 µM in each case.
`CN(C)c1nc2cc(Cl)c(Cl)cc2n1COCCO`: the IC50 in test [1], in test [2], in test [3] and in test [4] was above 100 µM each time.
In the case of `OCCOCn1c(Br)nc2c(Cl)c(Cl)ccc21`, the concentration for half-maximal inhibition (IC50) in test [1], in test [2], in test [3] and in test [4] was above 100 µM in each case.

These data come from ChEMBL document CHEMBL1129492, “Structure-activity relationships among 2-substituted 5,6-dichloro-, 4,6-dichloro-, and 4,5-dichloro-1-[(2-hydroxyethoxy) methyl]- and -1-[(1,3-dihydroxy-2-propoxy) methyl]benzimidazoles” (J Med Chem, 1996).
